An excerpt weighted towards active compounds, which were near 1.8% of everything screened.
STAT3 activator: IL-6 driven STAT3 reporter potentiators, primary screen, U3A cells, luciferase, luminescence, MLSCN library. activation (% of control), % at 5.6 µM. IL-6 STAT3-luciferase reporter; 100% = signal with IL-6 EC80 alone. 190,000 tested, 0.91% active;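 active means activation above the screen-wide mean of compound activation plus 3 SD, cut at about 130% in these data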;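 further: 0% = background luminescence of wells with medium and substrate only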
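System – human U3A cells carrying STAT3-luciferase construct · Probe or stimulus – Interleukin-6, 33 ng/mL · Schedule – compound 1 h, then IL-6 6 h at 37 °C · Signal – luminescence from STAT3-driven luciferase reporter · Evaluation – percent of IL-6-only median luminescence · Benchmarks – IL-6-only high control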
TRAIL sens C8: viability loss with TRAIL in NB7+C8 cells, primary screen, TRAIL sensitizer project, cell-based, ATPlite luminescence; inhibition (viability loss, TRAIL sensitization), % at 10 µM; 360,000 tested, 1% active;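 active means compounds causing at least 50% loss of cell viability in the single-dose screen, relative to plate controls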
PPC-1+TRAIL kill: compounds killing PPC-1 cancer cells with TRAIL present, primary screen, TRAIL potentiator project, ATPLite luminescence, uHTS | PPC-1 cells + TRAIL, ATPLite viability luminescence | cell killing (% activity), % at 4 µM or 5 µM | 220,000 tested, 0.41% active | AID 1443, 2008;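 active means cell killing above 50% in the first pass at 4 µM, then a duplicate retest at 5 µM averaging 50% or more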;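 further: plate controls were cells with TRAIL plus DMSO for no effect and medium-only wells lacking cells for full effect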
STAT3 inh: IL-6 driven STAT3 reporter inhibitors, primary screen, U3A cells, luciferase, luminescence, MLSCN library | IL-6 STAT3-luciferase reporter; host cell line lacks STAT1 | inhibition, % at 5.5 µM | 190,000 tested, 0.89% active | AID 862, 2007;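 active means inhibition above the mean inhibition across all screened compounds plus 3 SD, cut at about 44% in these data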;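 further: 0% = DMSO only wells and 100% = 100 µM nifuroxazide control wells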
STAT1 inh: STAT1 signaling inhibitors, primary screen, cell-based, HTS, luciferase reporter; AID 920, 2007; 200,000 tested, 0.35% active; inhibition, % at 5.5 µM; NIH 3T3 STAT1-luciferase reporter, IFN-gamma, luminescence;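 active means inhibition above a set limit, the mean inhibition across all tested compounds plus 3 SD, cut at about 34% in these data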;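 further: 0% = IFN-gamma with DMSO and 100% = IFN-gamma with 300 µM nifuroxazide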
* hit, by the source's call; . = no result given.

SMILES | STAT3 activator | TRAIL sens C8 | PPC-1+TRAIL kill | STAT3 inh | STAT1 inh
CC(C)Cc1nc2oc3c(Cl)ncnc3c2c2c1CCCC2 | . | 67* | 3 | . | .
C(/C=C/c1ccccn1)=C\c1ccccc1 | . | 51* | . | . | .
COC(=O)CSc1nnc(NC(=O)/C=C\c2ccc3c(c2)OCO3)s1 | 93 | 53* | 33 | 11 | -1
Nc1nc(-c2ccccc2)nc(-c2ccccc2O)n1 | 139* | 9 | . | -42 | 3
COc1ccc(C(C)(C)C)cc1NC(=O)Cn1cnnn1 | 99 | -5 | 24 | 3 | -5
O=S(=O)(Nc1cc(Sc2cccc3cccnc23)c(O)c2ccccc12)c1ccc(F)cc1 | 184* | . | 34 | -96 | -45
NC(=O)c1ccc(NC(=O)c2ccc(CN3CCOCC3)cc2)cc1 | 103 | -4 | -13 | -4 | -3
COc1ccc(C(O)c2ncc(C(F)(F)F)cc2Cl)cc1 (stereo not given) | . | 9 | . | . | .
Cc1noc(C)c1S(=O)(=O)N(C)C[C@H]1OCCCC[C@H](C)Oc2ccc(NC(=O)CCCN(C)C)cc2C(=O)N([C@H](C)CO)C[C@@H]1C | . | -5 | . | . | .
C(=C\c1nccc2c1[nH]c1ccccc12)/c1ccccc1 | . | 26 | 4 | . | .
C1=C(c2cccc3ccccc23)N2CCN=C2S1 | 150* | -1 | 7 | -54 | 10
O=C(Nc1ccccc1)c1cc(C2CCCCN2S(=O)(=O)c2ccc(F)cc2F)on1 (stereo not given) | . | -14 | . | . | .
Cc1ccc(NC(=O)CN(C)CC(=O)N(C)Cc2ccccc2)cc1 | . | 7 | . | . | .
O=C(Nc1ccc(Cl)cn1)c1ccc2c(Cl)c3c(nc2c1)CCC3 | . | 57* | 47 | . | .
COc1ccc(-c2cc3c(=O)n(CC(=O)NCCCN4CCN(Cc5ccccc5)CC4)ncn3n2)cc1 | . | 80* | . | . | .
O=C(CN1C(=O)S/C(=C/c2ccc(N3CCOCC3)cc2)C1=O)N1CCOCC1 | 108 | 61* | 49 | -7 | -15
CC(=O)N/C(=C\c1ccccc1)C(=O)OCCCOC(=O)/C(=C/c1ccccc1)NC(C)=O | . | 3 | . | . | .
C[C@@H](C(=O)Nc1ccc(OC(F)F)c(Cl)c1)N1C(=O)C2CC=CCC2C1=O (stereo not given in full) | . | -2 | . | . | .
CC1(C)OC2C(CO)OC(n3cnc4c(=S)nc(N)[nH]c43)C2O1 (stereo not given) | . | 11 | . | . | .
CCCCCCOC1(c2ccccc2)OC(=O)c2ccccc21 (stereo not given) | 105 | 0 | 13 | 2 | 2
COc1cccc(NC(=O)C2C3C=CC4(O3)C2C(=O)N(CCCN2CCCC(C)C2)C4C(=O)NC2CCCCC2C)c1 (stereo not given) | . | -12 | . | . | .
Cc1nnc(NC(=O)C(C)Sc2nnc(CCNC(=O)c3ccccc3F)n2C)s1 (stereo not given) | . | 1 | . | . | .
COc1ccc(-n2ncc3c2CC(C)(C)CC3NC(=O)c2c(C)cc(=O)oc2C)cc1 (stereo not given) | . | -7 | . | . | .
O=C(O)CC1(CC(=O)N2CCC(C(=O)O)CC2)CCCC1 | . | -1 | . | . | .
CC(=O)Oc1ccccc1/C=C/c1nc2ccccc2c(=O)o1 | . | 82* | . | . | .
SMILES | STAT3 activator | TRAIL sens C8 | PPC-1+TRAIL kill | STAT3 inh | STAT1 inh
CCCCCCCNC(=O)C1(CC2CC(c3ccc(Cl)cc3)=NO2)CCNCC1 (stereo not given) | . | 71* | . | . | .
COc1ccc(-c2cc(C(=O)N/N=C/c3ccc4c(c3)OCO4)c3ccccc3n2)c(OC)c1 | 112 | 18 | 13 | -3 | -6
CC(=O)Nc1c(-c2ccc3ccccc3c2)nc2ccccn12 | . | 37 | . | . | .
Cc1ccc(NCc2nc3ccccc3n2C)c(C)c1 | . | 83* | . | . | .
O=C(Nc1nc2ccccc2[nH]1)C1CC1 | 104 | 24 | 6 | 3 | -27
CN(C)S(=O)(=O)c1ccc(C(=O)OCCn2cnc3c2c(=O)n(C)c(=O)n3C)cc1 | 98 | -20 | 6 | 4 | 6
CCc1ccc([C@H]2[C@@H]3C(=O)C[C@@H]4C(=O)N(c5ccccc5)C(=O)[C@@H]4[C@@H]3CN2S(=O)(=O)c2ccc(C)cc2)cc1 | . | 86* | . | . | .
CCOc1ccccc1NC(=S)N1CCCCCC1 | . | 4 | . | . | .
O=S(=O)(NCc1ccccc1)c1ccc(Br)c2nsnc12 | . | 18 | 13 | . | .
O=C(O)c1cc(-c2ccc(-c3ccc(F)cc3)o2)nc2ccccc12 | . | 59* | . | . | .
O=C(Cn1ncc(Cl)c(Cl)c1=O)NCC1CCCCC1 | 92 | 95* | 1 | 10 | 11
O=C(OCn1ncc(Cl)c(Cl)c1=O)c1ccccc1Cl | 81 | 87* | 23 | 32 | -5
COc1ccccc1C(=O)Nc1nc2ccccc2[nH]1 | . | 96* | . | . | .
O=C(Nc1nnc(-c2ccccc2)o1)NC1CCCCC1 | 100 | 61* | 6 | 6 | -16
CC(C)C[C@H](NC(=O)c1nc[nH]c1C(=O)N[C@@H](CCCCNC(=O)OC(C)(C)C)C(=O)OC(C)(C)C)C(=O)OCc1ccccc1 | . | 63* | . | . | .
O=C(NCc1ccccc1Cl)c1cccc2c1C(=O)c1ccc(-c3ccc(OC(F)(F)F)cc3)cc1S2(=O)=O | . | 54* | . | . | .
COc1cccc2c1C(=O)c1c(O)c3c(c(O)c1C2=O)C[C@](O)(C(C)=O)C[C@H]3O[C@@H]1C[C@@H](N)[C@@H](O)[C@@H](C)O1 | . | 62* | . | . | .
COc1cc2nc(SCc3ccc(F)cc3)n(Cc3cccs3)c(=N)c2cc1OC | 108 | -8 | -4 | 2 | -4
Cc1ccc(/C=C2/SC(=O)N(CC(=O)N3CCOCC3)C2=O)s1 | 101 | -2 | 34 | -4 | -5
COc1ccc(CN2CCC[C@]3(N[C@H](c4ccccc4)[C@@H]4C(=O)N(Cc5ccccc5)C(=O)[C@@H]43)C2=O)cc1 | . | -4 | . | . | .
Cc1ccc(Nc2cc(C)nc(N3CCOCC3)n2)cc1 | 134* | -2 | 25 | -34 | -17
CC1CCN(S(=O)(=O)c2cccc(C(=O)NC3CCCC3)c2)CC1 | . | 4 | . | . | .
CCCCCCc1cc2cc(S(=O)(=O)c3ccc(F)c(Cl)c3)c(=O)oc2cc1O | 96 | 52* | 7 | 0 | 8
O=C(COc1ccc(Cl)cc1Cl)Nc1ccccc1F | . | 58* | . | . | .
COc1cc2c(cc1NC(=O)c1ccc(C)c([N+](=O)[O-])c1)oc1ccccc12 | 107 | 2 | 14 | -6 | 4
